Eleven compounds from ChEMBL document CHEMBL4118202, “Chiral analogues of (+)-cyclazosin as potent α1B-adrenoceptor selective antagonist” (Bioorg Med Chem, 2018) can be followed below.

Structures are written as SMILES.

Assay [1] deals with T1, Alpha-1B adrenergic receptor (Rattus norvegicus) (UniProt P15823).
T1 sequence (whole entry): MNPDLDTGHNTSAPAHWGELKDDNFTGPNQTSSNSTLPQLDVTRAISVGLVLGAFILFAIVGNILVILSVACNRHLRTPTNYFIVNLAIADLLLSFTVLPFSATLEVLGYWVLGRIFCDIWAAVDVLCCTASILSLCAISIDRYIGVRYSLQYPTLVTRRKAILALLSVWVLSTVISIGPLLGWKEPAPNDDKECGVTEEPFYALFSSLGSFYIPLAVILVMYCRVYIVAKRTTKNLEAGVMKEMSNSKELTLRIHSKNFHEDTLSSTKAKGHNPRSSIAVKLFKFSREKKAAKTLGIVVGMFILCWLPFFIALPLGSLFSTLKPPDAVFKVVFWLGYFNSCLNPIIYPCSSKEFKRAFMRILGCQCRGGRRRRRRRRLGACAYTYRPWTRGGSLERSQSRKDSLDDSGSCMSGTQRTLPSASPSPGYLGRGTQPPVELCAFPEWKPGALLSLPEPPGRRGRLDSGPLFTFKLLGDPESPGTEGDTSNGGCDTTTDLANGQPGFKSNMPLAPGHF
As to the kind of experiment: Antagonist activity at alpha1B adrenergic receptor in Wistar rat spleen assessed as inhibition of phenylephrine-induced contraction incubated for 30 mins in presence of beta-adrenoceptor blocker propranolol hydrochloride. The format is functional. An outline of the steps: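 Spleen bisected longitudinally into strips in Krebs with propranolol 4 μM, held at 1 g and equilibrated 2 h. Two isometric cumulative phenylephrine curves, each followed by 30 min washing. Third curve after 30 min vehicle or antagonist. Potency as pA2 (Schild) or pKB at one concentration (van Rossum). Responses as % of control maximum; n ≥ 4.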

For another assay, the species on record is Rattus norvegicus. As to the kind of experiment: Selectivity ratio of compound effect for antagonism of alpha1B adrenergic receptor in Wistar rat spleen to compound effect for antagonism of alpha1D adrenergic receptor in Wistar rat thoracic aorta. In short, it runs like this:
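Ratio taken as the antilog of the difference between rat tissue pA2 or pKB values for the two subtypes (vas deferens α1A, spleen α1B, aorta α1D organ-bath antagonism).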

Assay [2] addresses T2, Alpha-1B adrenergic receptor (Homo sapiens, UniProt P35368).
T2 sequence (P35368 whole entry): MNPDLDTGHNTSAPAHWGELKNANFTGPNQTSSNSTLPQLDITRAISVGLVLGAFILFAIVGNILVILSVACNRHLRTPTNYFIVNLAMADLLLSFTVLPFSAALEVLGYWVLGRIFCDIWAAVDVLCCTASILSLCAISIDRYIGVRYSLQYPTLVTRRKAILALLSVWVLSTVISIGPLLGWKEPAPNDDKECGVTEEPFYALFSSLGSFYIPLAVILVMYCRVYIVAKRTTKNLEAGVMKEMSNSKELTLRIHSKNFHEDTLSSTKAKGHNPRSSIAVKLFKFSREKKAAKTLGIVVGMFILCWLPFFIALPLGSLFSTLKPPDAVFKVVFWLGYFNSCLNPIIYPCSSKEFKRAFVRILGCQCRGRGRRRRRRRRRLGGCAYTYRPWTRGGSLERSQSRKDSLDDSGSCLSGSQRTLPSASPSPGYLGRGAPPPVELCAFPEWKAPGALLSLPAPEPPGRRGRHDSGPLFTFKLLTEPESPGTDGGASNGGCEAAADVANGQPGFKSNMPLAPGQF
The assay can be described thus: Displacement of [3H]prazosin from human alpha1B adrenergic receptor expressed in CHO cell membranes after 30 mins by rapid filtration method. In short, it runs like this:
(§1)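 Membranes (30 μg protein) from CHO cells stably transfected with the human α1a, α1b or α1d receptor. Incubated 30 min at 25 °C in 50 mM Tris-HCl pH 7.4 with 0.1–0.4 nM [3H]prazosin and competitor 1 pM–10 μM. Nonspecific binding defined by 10 μM phentolamine. Stopped by rapid filtration through PEI-treated filters. IC50 converted to Ki by Cheng-Prusoff; pKi from 2–3 experiments in triplicate.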

The target in assay [3] is T3, Alpha-1D adrenergic receptor (Homo sapiens, UniProt P25100).
T3 sequence (P25100 whole entry): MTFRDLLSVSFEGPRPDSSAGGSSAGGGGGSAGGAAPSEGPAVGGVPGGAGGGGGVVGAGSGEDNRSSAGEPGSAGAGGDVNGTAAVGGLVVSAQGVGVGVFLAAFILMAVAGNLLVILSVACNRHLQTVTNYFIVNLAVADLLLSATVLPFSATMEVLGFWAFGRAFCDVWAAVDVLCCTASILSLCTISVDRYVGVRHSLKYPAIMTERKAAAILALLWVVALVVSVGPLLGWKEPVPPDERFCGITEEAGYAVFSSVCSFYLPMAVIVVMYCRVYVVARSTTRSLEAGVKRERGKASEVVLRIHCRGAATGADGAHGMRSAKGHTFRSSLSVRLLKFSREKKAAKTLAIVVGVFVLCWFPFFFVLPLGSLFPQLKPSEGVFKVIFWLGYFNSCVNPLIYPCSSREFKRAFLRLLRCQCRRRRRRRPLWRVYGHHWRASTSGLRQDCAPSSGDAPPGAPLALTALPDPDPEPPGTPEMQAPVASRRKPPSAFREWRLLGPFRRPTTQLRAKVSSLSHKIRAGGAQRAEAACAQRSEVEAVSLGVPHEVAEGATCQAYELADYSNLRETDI
The assay can be described thus: Displacement of [3H]prazosin from human alpha1D adrenergic receptor expressed in CHO cell membranes after 30 mins by rapid filtration method. An outline of the steps:
as §1
In general terms: Displacement assays read how much labelled ligand stays bound in the presence of the test substance.

For another assay, the species on record is Homo sapiens. The assay can be described thus: Selectivity ratio of compound effect for displacement of [3H]prazosin from human alpha1D adrenergic receptor expressed in CHO cell membranes to compound effect for displacement of [3H]prazosin from human alpha1A adrenergic receptor expressed in CHO cell membranes. In short, it runs like this: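 Ratio taken as the antilog of the difference between pKi values from [3H]prazosin displacement at human α1 subtypes expressed in CHO membranes.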

With `CCCN(CCC)c1nc(N2CCN(C(=O)c3ccco3)[C@H]3CCCC[C@H]32)nc2cc(OC)c(OC)cc12`, in assay [1], the negative-log Kb (pKb) is 7.86. Besides, the Selectivity ratio in the assay filed under Rattus norvegicus amounted to 44; in the assay listed under Homo sapiens, 4. Also, the Ki was 0.302 nM in assay [2] and 5.13 nM in assay [3].

As for `COc1cc2nc(N3CCN(C(=O)OCc4ccccc4)[C@H]4CCCC[C@H]43)nc(N)c2cc1OC`, the pKb in assay [1] stood at 8.77. In addition, the Selectivity ratio in the assay filed under Rattus norvegicus turned out to be 141; in the assay filed under Homo sapiens, 1. In addition, the Ki was 0.38 nM in assay [2] and 3.98 nM in assay [3].

As for `CCCCCC(=O)N1CCN(c2nc(N)c3cc(OC)c(OC)cc3n2)[C@@H]2CCCC[C@@H]21`, the pKb in assay [1] was found to be 7.99. For the same compound, the results for the Selectivity ratio in the assay filed under Rattus norvegicus and in the assay listed under Homo sapiens were 15 and 2, respectively. Besides, the figures for the Ki in assay [2] and in assay [3] were 0.912 nM and 3.72 nM, respectively.

On to `COc1cc2nc(N3CCN(C(C)=O)[C@@H]4CCCC[C@@H]43)nc(N)c2cc1OC`, for which the values for the Selectivity ratio in the assay listed under Rattus norvegicus and in the assay listed under Homo sapiens were 4 and 60, respectively. The Ki in assay [2] was 0.741 nM; in assay [3] it was 0.151 nM.

`COc1cc2nc(N3CCN(C(=O)Cc4ccc5ccccc5c4)[C@H]4CCCC[C@H]43)nc(N)c2cc1OC`: in assay [1], the negative-log Kb (pKb) came out at 8.05. In addition, the Selectivity ratio turned out to be 15 in the assay listed under Rattus norvegicus and 8 in the assay filed under Homo sapiens. Besides, the Ki in assay [2] was 1.17 nM; in assay [3] it was 2.24 nM.

For the compound `COc1cc2nc(N3CCN(C(C)=O)[C@H]4CCCC[C@H]43)nc(N)c2cc1OC`, the Selectivity ratio in the assay listed under Rattus norvegicus turned out to be 562; in the assay filed under Homo sapiens it was 2. Besides, the inhibitory constant (Ki) in assay [2] was 9.12 nM; in assay [3], 105 nM.

`COc1cc2nc(N3CCN(C(=O)C4COc5ccccc5O4)[C@H]4CCCC[C@H]43)nc(N)c2cc1OC` (single isomer, unassigned; (-)) [CYCLODOXAZOSIN]: the pKb in assay [1] was found to be 8.61. The Selectivity ratio in the assay listed under Rattus norvegicus turned out to be 32.

`COc1cc2nc(N3CCN(C(=O)C(C)(C)C)[C@H]4CCCC[C@H]43)nc(N)c2cc1OC`: the pKb in assay [1] turned out to be 8.26. For the same compound, the Selectivity ratio in the assay filed under Rattus norvegicus amounted to 26; in the assay listed under Homo sapiens, 1. Moreover, the inhibition constant (Ki) is 0.776 nM in assay [2] and 6.17 nM in assay [3].

Turning to `CCCN(CCC)c1nc(N2CCN(C(=O)c3ccco3)[C@@H]3CCCC[C@@H]32)nc2cc(OC)c(OC)cc12`, the pKb in assay [1] amounted to 7.17. In addition, the values for the Selectivity ratio in the assay filed under Rattus norvegicus and in the assay listed under Homo sapiens were 1 and 29, respectively. Moreover, the figures for the inhibition constant (Ki) in assay [2] and in assay [3] were 0.129 nM and 0.0631 nM, respectively.

For `COc1cc2nc(N3CCN(C(=O)COc4c(OC)cccc4C(C)C)[C@H]4CCCC[C@H]43)nc(N)c2cc1OC`, the values for the Selectivity ratio in the assay filed under Rattus norvegicus and in the assay filed under Homo sapiens were 0.3 and 2, respectively. Moreover, the Ki was 0.151 nM in assay [2] and 0.389 nM in assay [3].

Take `COc1cc2nc(N3CCN(C(=O)OCc4ccccc4)[C@@H]4CCCC[C@@H]43)nc(N)c2cc1OC`: the Selectivity ratio was determined as 0.3 in the assay filed under Rattus norvegicus and 13 in the assay listed under Homo sapiens. Besides, the Ki was 0.191 nM in assay [2] and 0.0398 nM in assay [3].

Broadly, the pKb is the negative decadic logarithm of the Kb, by convention in mol/L. Broadly, the Ki is a dissociation constant, usually derived from enzyme kinetics or from competition with a known ligand. Higher therefore signals weaker binding.
